Bioassay records as filed in PubChem BioAssay.
hERG rescue = compounds protecting human hERG from proarrhythmic drug block | actives 0.51% (n = 310,000) | activation (rescue from dofetilide block), less the hit threshold, % at 10 µM | Q12809 | CHO-hERG, FluxOR thallium flux, dofetilide IC70 present;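 active = activation above the mean of controls blocked by dofetilide plus 5 SD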;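 note: thallium influx through hERG after potassium depolarization seen as dye fluorescence rise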
Target sequence (Q12809 whole entry, looked up): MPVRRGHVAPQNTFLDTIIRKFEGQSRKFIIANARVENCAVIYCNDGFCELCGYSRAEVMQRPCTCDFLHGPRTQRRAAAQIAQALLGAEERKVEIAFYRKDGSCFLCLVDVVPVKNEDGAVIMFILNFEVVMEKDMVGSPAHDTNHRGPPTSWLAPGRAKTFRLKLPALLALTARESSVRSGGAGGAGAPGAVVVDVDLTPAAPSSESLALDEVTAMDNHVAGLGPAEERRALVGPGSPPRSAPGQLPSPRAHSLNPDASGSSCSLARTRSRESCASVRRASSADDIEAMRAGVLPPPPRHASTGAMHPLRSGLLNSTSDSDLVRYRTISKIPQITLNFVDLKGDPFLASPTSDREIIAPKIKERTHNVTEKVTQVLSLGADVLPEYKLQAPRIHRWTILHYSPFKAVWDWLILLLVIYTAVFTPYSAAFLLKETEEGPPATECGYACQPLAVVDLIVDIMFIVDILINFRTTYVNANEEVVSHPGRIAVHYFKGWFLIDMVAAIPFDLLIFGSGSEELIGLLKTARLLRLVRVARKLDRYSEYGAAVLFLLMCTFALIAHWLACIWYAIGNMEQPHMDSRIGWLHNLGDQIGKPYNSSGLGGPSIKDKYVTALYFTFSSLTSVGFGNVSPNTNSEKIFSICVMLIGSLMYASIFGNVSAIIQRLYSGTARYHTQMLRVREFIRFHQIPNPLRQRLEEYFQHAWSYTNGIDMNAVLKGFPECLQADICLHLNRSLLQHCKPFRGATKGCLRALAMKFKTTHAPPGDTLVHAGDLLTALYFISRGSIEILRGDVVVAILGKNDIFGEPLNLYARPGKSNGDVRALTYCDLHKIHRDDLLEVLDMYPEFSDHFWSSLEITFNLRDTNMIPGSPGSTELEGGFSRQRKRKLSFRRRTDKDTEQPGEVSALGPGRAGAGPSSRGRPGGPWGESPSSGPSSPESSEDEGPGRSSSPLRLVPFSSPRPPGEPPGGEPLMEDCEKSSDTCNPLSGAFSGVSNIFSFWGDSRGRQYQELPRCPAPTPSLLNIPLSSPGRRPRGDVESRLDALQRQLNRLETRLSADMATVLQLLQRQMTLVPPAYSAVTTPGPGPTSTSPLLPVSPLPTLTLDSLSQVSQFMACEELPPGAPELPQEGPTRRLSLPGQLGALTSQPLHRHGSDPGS
KCNK3 inh = human KCNK3 channel inhibition, primary screen; O14649; CHO-KCNK3 thallium flux, FluxOR fluorescence; active compounds read low; B-score at 10 µM; actives 0.84% (n = 340,000); AID 602410;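 active = B-score under library mean minus 4 SD, starting fluorescence ratio at most library mean plus 5 SD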;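 note: more negative B-score means stronger inhibition of thallium flux through KCNK3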
KCNQ1 block = human KCNQ1 channel inhibition; AID 2642; CHO-K1 KCNQ1, FluxOR thallium flux fluorescence; active compounds read high; actives 1.3% (n = 310,000); B-score at 10 µM;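 active = compounds whose thallium flux B-score, printed positive for inhibition, exceeds three library SD while starting fluorescence stays within three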;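 note: channel opened by potassium depolarization with thallium stimulus after 20 min compound exposure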
KCNQ1 act = potentiates or activates the human KCNQ1 potassium channel; CHO-K1 KCNQ1, thallium flux FluxOR fluorescence; active compounds read high; actives 0.35% (n = 310,000); AID 2648; B-score at 10 µM; P51787;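 active = fluorescence ratio B-score, a plate-corrected score, at least three library SD, with initial intensity B-score within 5 SD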
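assay system = CHO-K1 cells stably expressing KCNQ1 | medium = assay buffer, equal DMSO in all wells | timing = 37 °C overnight plating, 90-min dark dye load, 20-min compound pretreatment | measured by = kinetic FluxOR thallium fluorescence, 10-s 1-Hz baseline, 110-s post-stimulus read | measure = fluorescence change relative to baseline, converted to B score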
Kir21 block = blocks the mouse Kir2.1 inward-rectifier potassium channel; P35561; HEK293-Kir2.1, FluxOR thallium flux fluorescence; active compounds read low; B-score at 10 µM; actives 0.85% (n = 310,000); AID 1672;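 active = fluorescence ratio B-score at or below minus 3 SD of library scores, with starting-brightness B-score within 2 SD, cut at about -4.2 in these data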;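 note: channel flux triggered by added potassium and thallium sulfate stimulus; B-score of peak minus minimum fluorescence over baseline after thallium stimulus; more negative B-score means stronger Kir2.1 block with less thallium influx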
KCNK9 block = inhibitors of human KCNK9 two-pore domain potassium channel | HEK293 KCNK9, FluxOR thallium flux fluorescence; active compounds read low | B-score at 10 µM | actives 1.2% (n = 310,000) | AID 488922;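 active = ratio B-score over 3 SD below the library mean, with starting fluorescence within 5 SD of its mean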;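 note: negative B-score means less thallium flux so channel inhibition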
KCNK3 inh conf = confirmation of human KCNK3 two-pore domain potassium channel inhibitors. shares compounds with KCNK3 inh. CHO-KCNK3 thallium flux, FluxOR fluorescence; 0% buffer, 100% carvedilol maximal block. ratio percent of control, % at 10 µM. actives 99% (n = 2,400). AID 651638;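 active = ratio percent of control, averaged over triplicates, above buffer control mean plus 5 SD, cut at about 64% in these data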;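 note: ratio is the fluorescence rise from min to max over baseline after thallium stimulus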
KCNK3 uninduced = activity in cells without induced KCNK3 expression | shares compounds with KCNK3 inh | non-induced KCNK3 parental cells, FluxOR thallium flux; active compounds read low | thallium flux ratio (lower = more inhibition) at 10 µM | actives 40% (n = 2,400) | AID 651747;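 active = thallium flux ratio, averaged over three wells, more than 5 SD below the buffer control mean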;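 note: host cells are CHO cells without KCNK3 induction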
Large screens that a line does not name were inactive (follow-up assays come after a bar, where shown). This is a sample that favours compounds with a hit; in the whole collection about 3.7% have one here.

COc1ccccc1N1CCN(S(=O)(=O)c2cc(Br)cnc2N)CC1	none
N#Cc1cc2c(nc1SCc1ccc(Cl)nc1)CCCCC2	KCNK3 inh -11.4, KCNK9 block -6.98 | KCNK3 inh conf 116.0 | KCNK3 uninduced 0.159
Clc1ccccc1/C=C/C=N/Nc1nc(N2CCOCC2)nc(N2CCOCC2)n1	KCNK3 inh -10.4 | KCNK3 inh conf 94.0 | KCNK3 uninduced inactive
Cc1ncc([N+](=O)[O-])n1S(=O)(=O)c1cc(Br)ccc1Br	none
C/C(=N\NC(=O)C(C)Sc1ccccc1)c1ccc([N+](=O)[O-])cc1 (centres undefined)	none
O=C(NCCc1ccccc1)c1ccc2c(=O)[nH]c3c(C(=O)NCC4CCCO4)sc(=S)n3c2c1 (centres undefined)	KCNK3 inh -11.9, KCNQ1 block 8 | KCNK3 inh conf 118.3 | KCNK3 uninduced inactive
Cc1ccc(NS(=O)(=O)c2ccc(-c3cnc(C4CC4)o3)cc2)c(C)c1	KCNK3 inh -10 | KCNK3 inh conf 132 | KCNK3 uninduced 0.14
CCN(CC)S(=O)(=O)c1cc(NC(=S)NC(=O)C2CCCC2)ccc1C	KCNK3 inh -16 (no result: hERG rescue, KCNQ1 block, KCNQ1 act, Kir21 block, KCNK9 block) | KCNK3 inh conf 101 | KCNK3 uninduced inactive
CCN(CC)c1ccc(S(=O)(=O)N(CC)CC)cc1NC(=O)C1CCCC1	KCNK3 inh -9.4 | KCNK3 inh conf 97 | KCNK3 uninduced inactive
CC(=O)c1cccc(NC(=O)CN2C(=O)NC(C)(c3ccc4c(c3)OCCCO4)C2=O)c1 (centres undefined)	none (no result: hERG rescue, KCNQ1 block, KCNQ1 act, Kir21 block, KCNK9 block)
CC(C)(C)c1ccc(Cn2nnc3c(=O)[nH]c(C4CCN(C(=O)c5ccco5)CC4)nc32)cc1	KCNK3 inh -8.9 | KCNK3 inh conf 122 | KCNK3 uninduced 0.15
COC(=O)/C(=C\C=C\c1ccccc1)NC(=O)c1ccccc1	none
CCc1cccc(NC2c3ccccc3C(=O)N2c2cccnc2)c1 (centres undefined)	KCNK3 inh -11 | KCNK3 inh conf 100 | KCNK3 uninduced inactive
C=CCn1c(SCC(=O)N2CCN(C(=O)c3ccco3)CC2)nc2sc(CC)cc2c1=O	KCNK3 inh -10.7 | KCNK3 inh conf 120.3 | KCNK3 uninduced 0.146
c1cncc(CNc2nc(-c3cccnc3)nc3ccccc23)c1	none
CN(C(=O)c1cc2n(n1)C(C(F)(F)F)CC(c1ccco1)N2)c1ccc(OC(F)(F)F)cc1 (centres undefined)	none
COc1ccc(CC(=O)OC(C)C(=O)NCc2ccc3c(c2)OCO3)cc1OC (centres undefined)	none
COc1cc(-c2nc3ccccn3c2/N=C/c2cc(OC)c(OC)c(OC)c2)ccc1O	none
CCOC(=O)c1cnc2ccc(C)cc2c1NCCN1CCOCC1	KCNK3 inh -8.84 | KCNK3 inh conf 100.3 | KCNK3 uninduced inactive
CC(C)Cn1c(SCc2nc3ccccc3c(=O)[nH]2)nc2ccccc2c1=O	KCNK3 inh -10.1, KCNK9 block -6.74 | KCNK3 inh conf 102.0 | KCNK3 uninduced inactive
O=C(Nc1ccnn1C1CCN(Cc2cccc(OCCO)c2)CC1)C1CC1	none
COc1ccc(NC(=S)N(CCc2c(C)[nH]c3ccc(C)cc23)Cc2cccnc2)cc1	KCNK3 inh -12.1, KCNK9 block -6.87 | KCNK3 inh conf 96.3 | KCNK3 uninduced 0.153
COC(=O)NNC(=O)c1ccc(C(C)(C)C)cc1	none
O=[N+]([O-])c1ccc(O)c(C2CCCCC2)c1	KCNK3 inh -11.4 (no result: hERG rescue, KCNQ1 block, KCNQ1 act, Kir21 block, KCNK9 block) | KCNK3 inh conf 126.7 | KCNK3 uninduced 0.142
COC(=O)C1=C(C)NC(=S)NC1c1ccc(-c2cc(Cl)ccc2Cl)o1 (centres undefined)	KCNK3 inh -8.94 | KCNK3 inh conf 106.7 | KCNK3 uninduced inactive
CC(=O)C1=C(Nc2ccccc2)CC(C)(O)C(C(C)=O)C1c1ccccc1 (centres undefined)	KCNK3 inh -12 | KCNK3 inh conf 52 | KCNK3 uninduced inactive
COC(C[C@H]1O[C@H]1[C@H](O)COCc1ccccc1)OC	none
Cc1cccc2c(=O)c(Br)c(C)n(Cc3ccccc3)c12	KCNK3 inh -8.91, KCNK9 block -7.8 | KCNK3 inh conf 105.3 | KCNK3 uninduced inactive
O=[N+]([O-])C(=C1SCCS1)C(=C(Cl)Cl)N1CCCCC1	KCNK3 inh -11 | KCNK3 inh conf 105 | KCNK3 uninduced inactive
CCOc1ccc(CN(C)CC(=O)NCc2ccc(F)cc2)cc1	none
CCc1ccc2[nH]c(=O)c(CN(Cc3ccc4c(c3)OCO4)Cc3nnnn3C3CCCC3)cc2c1	KCNK3 inh -8.7 | KCNK3 inh conf 128 | KCNK3 uninduced 0.13
COc1ccc(-c2csc(/C(C#N)=C\c3ccc(O)c([N+](=O)[O-])c3)n2)cc1OC	KCNK3 inh -10.5 | KCNK3 inh conf 116.3 | KCNK3 uninduced 0.138
Cc1[nH]c2ccc(F)cc2c1CCN(Cc1cccnc1)C(=S)Nc1ccccc1	KCNK3 inh -10.3 | KCNK3 inh conf 91.3 | KCNK3 uninduced inactive
O=C(Nc1cccc(NC(=O)c2cccnc2)c1)c1ccccc1	KCNK3 inh -9.07 | KCNK3 inh conf 96.3 | KCNK3 uninduced inactive
CC(=O)Nc1ccccc1-c1nc2ccc(C(=O)N3CCN(c4cccc(C)c4)C(C)C3)cc2[nH]c1=O (centres undefined)	none
CCCn1c(CNc2ccc(Br)cc2)nc2ccccc21	KCNK3 inh -12 | KCNK3 inh conf 124 | KCNK3 uninduced 0.14
Cn1nc(C(C)(C)C)cc1NC(=O)Nc1ccc(F)cc1F	none
COc1ccc(NC2=C(C(C)=O)C(c3ccc(OC)cc3)C(C(C)=O)C(C)(O)C2)cc1 (centres undefined)	KCNK3 inh -9.1 | KCNK3 inh conf 68 | KCNK3 uninduced inactive
N#Cc1cc2cc3ccccc3nc2n2c(=O)c3ccccc3nc12	KCNK3 inh -9.6 | KCNK3 inh conf 122.3 | KCNK3 uninduced 0.124
Cc1cnccc1CN(C)Cc1cn(C)nc1-c1ccc(Oc2ccccc2)cc1	KCNK3 inh -10.1 | KCNK3 inh conf 118.0 | KCNK3 uninduced 0.155
CCN(Cc1ccc(OC)c(F)c1)C(=O)c1oc2ccccc2c1COC	KCNK3 inh -14 | KCNK3 inh conf 94 | KCNK3 uninduced inactive
CN(C)C(=O)c1ccc(COc2ccccc2Br)o1	none
COCCOCCn1c(/C=C/c2ccccc2)nc2ccccc21	KCNK3 inh -9.2 | KCNK3 inh conf 93 | KCNK3 uninduced inactive
